According to ChEMBL document CHEMBL1671735, “Genetic factors associated with elevated carbapenem resistance in KPC-producing Klebsiella pneumoniae” (2010):
≈ marks a conversion by molar mass, not a printed value.

What was measured:
Assay type in all cases: functional
Klebsiella pneumoniae [1] = test: Antimicrobial activity against OmpK35-deficient Carbapenem-resistant Klebsiella pneumoniae isolate ART2008136 expressing KPC beta lactamase by broth microdilution method
Method in brief: (§1)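 The clinical K. pneumoniae isolates had been referred to CDC for susceptibility testing. bla_KPC was confirmed by PCR and subtyped by bidirectional sequencing of a 1,011-bp amplicon. Isolates were typed by PFGE of XbaI-digested DNA.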

Klebsiella pneumoniae [2] = test: Antimicrobial activity against OmpK35-deficient Carbapenem-resistant Klebsiella pneumoniae isolate ART2008226 expressing KPC beta lactamase by broth microdilution method
Klebsiella pneumoniae [3] = test: Antimicrobial activity against OmpK35-deficient Carbapenem-resistant Klebsiella pneumoniae isolate ART2008138 expressing KPC beta lactamase by broth microdilution method
Klebsiella pneumoniae [4] = test: Antimicrobial activity against OmpK35-deficient Carbapenem-resistant Klebsiella pneumoniae isolate HIP14474 expressing KPC beta lactamase by broth microdilution method
Klebsiella pneumoniae [5] = test: Antimicrobial activity against OmpK35,OmpK36-deficient Carbapenem-resistant Klebsiella pneumoniae isolate ART2008135 expressing KPC beta lactamase by broth microdilution method
Klebsiella pneumoniae [6] = test: Antimicrobial activity against OmpK35-deficient Carbapenem-resistant Klebsiella pneumoniae isolate ART2008142 expressing KPC beta lactamase by broth microdilution method
Klebsiella pneumoniae [7] = test: Antimicrobial activity against Carbapenem-resistant Klebsiella pneumoniae isolate ART2008024 expressing KPC beta lactamase by broth microdilution method
Klebsiella pneumoniae [8] = test: Antimicrobial activity against Carbapenem-resistant Klebsiella pneumoniae isolate AIS080884 expressing KPC beta lactamase by broth microdilution method
Klebsiella pneumoniae [9] = test: Antimicrobial activity against OmpK35,OmpK36-deficient Carbapenem-resistant Klebsiella pneumoniae isolate ART2008027 expressing KPC beta lactamase by broth microdilution method
Klebsiella pneumoniae [10] = test: Antimicrobial activity against OmpK35-deficient Carbapenem-resistant Klebsiella pneumoniae isolate ART2008143 expressing KPC beta lactamase by broth microdilution method
Klebsiella pneumoniae [11] = test: Antimicrobial activity against OmpK35-deficient Carbapenem-resistant Klebsiella pneumoniae isolate AIS081042 expressing KPC beta lactamase by broth microdilution method
Klebsiella pneumoniae [12] = test: Antimicrobial activity against OmpK35-deficient Carbapenem-resistant Klebsiella pneumoniae isolate ART2008026 expressing KPC beta lactamase by broth microdilution method
Klebsiella pneumoniae [13] = test: Antimicrobial activity against OmpK35-deficient Carbapenem-resistant Klebsiella pneumoniae isolate ART2008139 expressing KPC beta lactamase by broth microdilution method
Klebsiella pneumoniae [14] = test: Antimicrobial activity against OmpK35-deficient Carbapenem-resistant Klebsiella pneumoniae isolate AIS080571 expressing KPC beta lactamase by broth microdilution method
Klebsiella pneumoniae [15] = test: Antimicrobial activity against OmpK35-deficient Carbapenem-resistant Klebsiella pneumoniae isolate AIS070654 expressing KPC beta lactamase by broth microdilution method
Klebsiella pneumoniae [16] = test: Antimicrobial activity against OmpK35-deficient Carbapenem-resistant Klebsiella pneumoniae isolate HIP14358 expressing KPC beta lactamase by broth microdilution method
Klebsiella pneumoniae [17] = test: Antimicrobial activity against OmpK35-deficient Carbapenem-resistant Klebsiella pneumoniae isolate AIS080792 expressing KPC beta lactamase by broth microdilution method
Klebsiella pneumoniae [18] = test: Antimicrobial activity against Carbapenem-resistant Klebsiella pneumoniae isolate ART2008028 expressing KPC beta lactamase by broth microdilution method
Klebsiella pneumoniae [19] = test: Antimicrobial activity against OmpK35-deficient Carbapenem-resistant Klebsiella pneumoniae isolate AIS081072 expressing KPC beta lactamase by broth microdilution method
Klebsiella pneumoniae [20] = test: Antimicrobial activity against OmpK35-deficient Carbapenem-resistant Klebsiella pneumoniae isolate AIS080949 expressing KPC beta lactamase by broth microdilution method
Klebsiella pneumoniae [21] = test: Antimicrobial activity against Carbapenem-resistant Klebsiella pneumoniae isolate AIS081058 expressing KPC beta lactamase by broth microdilution method
Klebsiella pneumoniae [22] = test: Antimicrobial activity against OmpK35-deficient Carbapenem-resistant Klebsiella pneumoniae isolate AIS070446 expressing KPC beta lactamase by broth microdilution method; method in brief: as §1
Klebsiella pneumoniae [23] = test: Antimicrobial activity against OmpK35,OmpK36-deficient Carbapenem-resistant Klebsiella pneumoniae isolate ART2008141 expressing KPC beta lactamase by broth microdilution method
Klebsiella pneumoniae [24] = test: Antimicrobial activity against Carbapenem-resistant Klebsiella pneumoniae isolate HIP10924 expressing KPC beta lactamase by broth microdilution method
Klebsiella pneumoniae [25] = test: Antimicrobial activity against OmpK35-deficient Carbapenem-resistant Klebsiella pneumoniae isolate ART2008140 expressing KPC beta lactamase by broth microdilution method
Klebsiella pneumoniae [26] = test: Antimicrobial activity against OmpK35-deficient Carbapenem-resistant Klebsiella pneumoniae isolate ART2008022 expressing KPC beta lactamase by broth microdilution method
Klebsiella pneumoniae [27] = test: Antimicrobial activity against OmpK35-deficient Carbapenem-resistant Klebsiella pneumoniae isolate ART2008137 expressing KPC beta lactamase by broth microdilution method; method in brief: as §1

SMILES | MIC (Klebsiella pneumoniae [1]) | MIC (Klebsiella pneumoniae [2]) | MIC (Klebsiella pneumoniae [3]) | MIC (Klebsiella pneumoniae [4]) | MIC (Klebsiella pneumoniae [5]) | MIC (Klebsiella pneumoniae [6]) | MIC (Klebsiella pneumoniae [7]) | MIC (Klebsiella pneumoniae [9]) | MIC (Klebsiella pneumoniae [11]) | MIC (Klebsiella pneumoniae [12]) | MIC (Klebsiella pneumoniae [14]) | MIC (Klebsiella pneumoniae [15]) | MIC (Klebsiella pneumoniae [17]) | MIC (Klebsiella pneumoniae [18]) | MIC (Klebsiella pneumoniae [19]) | MIC (Klebsiella pneumoniae [21]) | MIC (Klebsiella pneumoniae [22]) | MIC (Klebsiella pneumoniae [23]) | MIC (Klebsiella pneumoniae [24]) | MIC (Klebsiella pneumoniae [25]) | other results
C[C@@H](O)[C@H]1C(=O)N2C(C(=O)O)=C(S[C@@H]3CN[C@H](C(=O)Nc4cccc(C(=O)O)c4)C3)[C@H](C)[C@H]12 | 16 µg/mL (≈ 33.6 µM) | < 0.5 µg/mL | 128 µg/mL (≈ 269 µM) | 16 µg/mL (≈ 33.6 µM) | 1020 µg/mL (≈ 2150 µM) | 8 µg/mL (≈ 16.8 µM) | 128 µg/mL (≈ 269 µM) | 1020 µg/mL (≈ 2150 µM) | 256 µg/mL (≈ 538 µM) | 256 µg/mL (≈ 538 µM) | 256 µg/mL (≈ 538 µM) | 2 µg/mL (≈ 4.21 µM) | 64 µg/mL (≈ 135 µM) | 8 µg/mL (≈ 16.8 µM) | 8 µg/mL (≈ 16.8 µM) | 2 µg/mL (≈ 4.21 µM) | 4 µg/mL (≈ 8.41 µM) | 256 µg/mL (≈ 538 µM) | 4 µg/mL (≈ 8.41 µM) | 8 µg/mL (≈ 16.8 µM) | MIC (Klebsiella pneumoniae [8]): 8 µg/mL (≈ 16.8 µM); MIC (Klebsiella pneumoniae [10]): 64 µg/mL (≈ 135 µM); MIC (Klebsiella pneumoniae [13]): 16 µg/mL (≈ 33.6 µM); MIC (Klebsiella pneumoniae [16]): 64 µg/mL (≈ 135 µM); MIC (Klebsiella pneumoniae [20]): 64 µg/mL (≈ 135 µM); MIC (Klebsiella pneumoniae [26]): 32 µg/mL (≈ 67.3 µM); MIC (Klebsiella pneumoniae [27]): 16 µg/mL (≈ 33.6 µM)
C[C@@H](O)[C@H]1C(=O)N2C(C(=O)O)=C(SCCNC=N)C[C@H]12 [IMIPENEM ANHYDROUS] | 8 µg/mL (≈ 26.7 µM) | < 1 µg/mL | 32 µg/mL (≈ 107 µM) | 8 µg/mL (≈ 26.7 µM) | 512 µg/mL (≈ 1710 µM) | < 1 µg/mL | 32 µg/mL (≈ 107 µM) | 512 µg/mL (≈ 1710 µM) | 64 µg/mL (≈ 214 µM) | 64 µg/mL (≈ 214 µM) | 128 µg/mL (≈ 428 µM) | 4 µg/mL (≈ 13.4 µM) | 32 µg/mL (≈ 107 µM) | 4 µg/mL (≈ 13.4 µM) | 2 µg/mL (≈ 6.68 µM) | 1 µg/mL (≈ 3.34 µM) | 4 µg/mL (≈ 13.4 µM) | 256 µg/mL (≈ 855 µM) | 4 µg/mL (≈ 13.4 µM) | 4 µg/mL (≈ 13.4 µM) | MIC (Klebsiella pneumoniae [8]): 2 µg/mL (≈ 6.68 µM); MIC (Klebsiella pneumoniae [10]): 8 µg/mL (≈ 26.7 µM); MIC (Klebsiella pneumoniae [13]): 32 µg/mL (≈ 107 µM); MIC (Klebsiella pneumoniae [16]): 32 µg/mL (≈ 107 µM); MIC (Klebsiella pneumoniae [20]): 32 µg/mL (≈ 107 µM); MIC (Klebsiella pneumoniae [26]): 8 µg/mL (≈ 26.7 µM); MIC (Klebsiella pneumoniae [27]): 4 µg/mL (≈ 13.4 µM)
C[C@@H](O)[C@H]1C(=O)N2C(C(=O)O)=C(S[C@@H]3CN[C@H](C(=O)N(C)C)C3)[C@H](C)[C@H]12 [MEROPENEM] | 8 µg/mL (≈ 20.9 µM) | < 0.25 µg/mL | 32 µg/mL (≈ 83.4 µM) | 8 µg/mL (≈ 20.9 µM) | 256 µg/mL (≈ 668 µM) | 4 µg/mL (≈ 10.4 µM) | 64 µg/mL (≈ 167 µM) | 512 µg/mL (≈ 1340 µM) | 128 µg/mL (≈ 334 µM) | 64 µg/mL (≈ 167 µM) | 128 µg/mL (≈ 334 µM) | 1 µg/mL (≈ 2.61 µM) | 32 µg/mL (≈ 83.4 µM) | 8 µg/mL (≈ 20.9 µM) | 2 µg/mL (≈ 5.22 µM) | 4 µg/mL (≈ 10.4 µM) | 4 µg/mL (≈ 10.4 µM) | 256 µg/mL (≈ 668 µM) | 4 µg/mL (≈ 10.4 µM) | 2 µg/mL (≈ 5.22 µM) | MIC (Klebsiella pneumoniae [27]): 8 µg/mL (≈ 20.9 µM)
